Measurements gathered from unrelated publications.
Lines come from different studies, so protocols differ.
Organism: Plasmodium falciparum
Read-out: parasite growth
Setting: blood stage

Cc1cc2ccc(-c3cnn(C)c3)cc2n1CC(=O)Nc1ccccc1Cl
EC50 (3D7; 72 h): 603 nM

COc1cc(/C=C/c2cc(/C=C/c3ccc(O)c(OC)c3)n(-c3ccc(Cl)cc3Cl)n2)ccc1O
EC50 (3D7): 3290 nM

COC1=CC(c2ccc[nH]2)=N/C1=C\c1[nH]c(C(=O)O)cc1Cc1ccc(Cl)cc1
IC50 (SYBR Green; D6; 72 h): > 2500 nM

Cc1ccc(N(C)c2ccc(NC(=O)CN(C)c3ccccc3N3CCCC3=O)cn2)cc1
EC50 (3D7; 72 h): 13 nM

C[C@H]1Cc2c([nH]c3cc(Cl)c(F)cc23)[C@@]2(N1)C(=O)Nc1ccc(Cl)cc12
EC50 (DD2; 72 h): 0.7 nM

COc1cc(/C=C/C(=O)/C=C/c2ccc(O)c(OC)c2)ccc1O
EC50 (3D7): 150 nM

Cc1nnc(-c2ccc3ccn(CC(=O)Nc4ccccn4)c3c2)o1
EC50 (3D7; 72 h): 4250 to 4780 nM

Cc1ccc(N(C)c2ccc(NC(=O)CN(C)c3cc(F)ccc3N3CCCC3=O)cc2)cc1
EC50 (3D7; 72 h): 34 nM

COc1cc(/C=C/c2cc(/C=C/c3ccc(O)c(OC)c3)n(-c3cccc([N+](=O)[O-])c3)n2)ccc1O
EC50 (3D7): 820 nM

COC1=CC(c2ccc[nH]2)=N/C1=C\c1[nH]c(C)cc1Cc1ccc(OC(F)(F)F)cc1
IC50 (SYBR Green; D6; 72 h): 2.48 nM

Cc1ccc(N(c2ccc(NC(=O)CN(C)c3ccccc3N3CCCC3=O)cc2)C(C)C)cc1
EC50 (3D7; 72 h): 5 nM

COC1=CC(c2ccc[nH]2)=N/C1=C\c1[nH]c(-c2ccc(OC)cc2)cc1-c1ccc(OC)cc1
IC50 (SYBR Green; D6; 72 h): 31.2 nM

Cc1ccc(N(CC2=NCCN2)c2cccc(O)c2)cc1
IC50 (SYBR Green; 3D7): 1790 nM

Cc1[nH]c(/C=C2\N=C(c3ccc[nH]3)C=C2OC(C)C)cc1Cc1ccc(Cl)cc1
IC50 (SYBR Green; D6; 72 h): 3.75 nM

CCN(CC)CCOc1ccc2c(c1)C(=O)c1cc(OCCN(CC)CC)ccc1-2
IC50 (NF54): 647 nM

Cc1[nH]c(/C=C2\N=C(c3ccc[nH]3)C=C2OCc2ccccc2)cc1Cc1ccc(Cl)cc1
IC50 (SYBR Green; D6; 72 h): 9.98 nM

COc1cc(/C=C2\CCC/C(=C\c3ccc(O)c(OC)c3)C2=O)ccc1O
EC50 (3D7): 200 nM

CCc1nnc(-c2ccc3ccn(CC(=O)Nc4cc(OC)c(OC)c(OC)c4)c3c2)o1
EC50 (DD2; 72 h): 194 nM

CCN(CC)CCCC(C)Nc1ccnc2cc(Cl)ccc12 (stereo not drawn)
EC50 (3D7): 8 nM

CNCC[C@H](Oc1cccc2ccccc12)c1cccs1
IC50 (NF54): 706 nM

CCN(c1ccc(C)cc1)c1ccc(NC(=O)CN(C)c2ccccc2N2CCCC2=O)cn1
EC50 (3D7; 72 h): 4 nM

COC1=CC(c2ccc[nH]2)=N/C1=C\c1cc(Cc2ccc(OC(F)(F)F)cc2)c(C)[nH]1
IC50 (SYBR Green; D6; 72 h): 3.17 nM

CC(C)N(c1ccc(NC(=O)CN(C)c2ccccc2N2CCCC2=O)cc1)c1ccc(Cl)c(F)c1
EC50 (3D7; 72 h): 39 nM

CCN(CC)CCCC(C)Nc1ccnc2cc(Cl)ccc12 (stereo not drawn)
IC50 (ELISA; 3D7; 72 h): 3.3 nM

N#Cc1ccc(Oc2ccc(NC(=O)CNc3ccccc3N3CCCC3=O)cc2)cc1
EC50 (3D7; 72 h): 1400 nM

CC1=C(C)/C(=C/c2[nH]c(Cc3ccc(Cl)cc3)cc2Cc2ccc(Cl)cc2)N=C1c1ccc[nH]1
IC50 (SYBR Green; D6; 72 h): > 2500 nM

Cc1ccc(Oc2ccc(NC(=O)C(C)(C)Nc3ccccc3N3CCCC3=O)cc2)cc1
EC50 (3D7; 72 h): > 10000 nM

Cc1[nH]c(/C=C2\N=C(c3ccc[nH]3)C3=C2OCCO3)cc1Cc1ccc(Cl)cc1
IC50 (SYBR Green; D6; 72 h): 14.3 nM

CC(=O)[C@@]1(O)[C@H](O)C[C@H]2[C@@H]3CCC4=CC(=O)CC[C@]4(C)[C@H]3CC[C@@]21C
IC50 (SYBR Green; 3D7): 142 nM

Cc1ccc(N(C)c2ccc(NC(=O)CN(C)c3ccccc3N3CCCC3=O)c(F)c2)cc1
EC50 (3D7; 72 h): 3 nM
